Test results taken from ChEMBL document CHEMBL1135973, “Synthesis and structure-activity relationships of 6,7-benzomorphan derivatives as use-dependent sodium channel blockers for the treatment of stroke” (J Med Chem, 2002).

Tests used:
[1] = species: Mus musculus; test: Ability to block convulsions in the maximal electroshock test (MES) in mice; format: functional
Outline: (§1)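 Male OF1 mice, groups of 10, given several doses sc; electroshock 20 mA/50 Hz/200 ms through eye electrodes 15 min after injection. Score is the percentage of animals free of tonic convulsions. ID50 for inhibition of tonic seizures obtained by log-probit analysis over three to four doses.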

[2] = biological target: T1, Sodium channel alpha subunits; brain (Types I, II, III) (Rattus norvegicus, UniProt P04775+P04774+P08104); test: Inhibitory effect against veratridine-induced glutamate release from rat brain slices; format: functional
Outline: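 Cross-chopped 0.2 mm slices of Chbb:Thom rat cortex or striatum preincubated 45 min at 37 °C in oxygenated Krebs–Henseleit buffer pH 7.4 with glucose, EDTA and ascorbate. Then 15 min with or without 3 μM veratridine, drug present throughout. After centrifugation, supernatant glutamate measured by HPLC with fluorimetric detection; protein by Coomassie.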

[3] = biological target: T1, Sodium channel alpha subunits; brain (Types I, II, III); test: Displacement of [3H]BTX from sodium channel of rat cerebral cortex synaptosomes; format: subcellular
Outline: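 Synaptosomal membranes from rat cerebral cortex incubated 1 h at 37 °C with 1 nmol/L [3H]BTX-B in choline Cl/HEPES-Tris buffer pH 7.4 containing glucose, KCl and MgSO4, plus scorpion venom. Nonspecific binding defined with 100 μmol/L aconitine. Stopped by vacuum filtration through glass fiber and two buffer washes.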

[4] = species: Mus musculus; test: Percent of mice that did not develop tonic convulsion in the maximal electroshock test (MES); format: functional; outline: as §1
[5] = biological target: T2, Voltage-gated L-type calcium channel (Rattus norvegicus, UniProt P22002+Q02485+P27732); test: Displacement of verapamil from L-type calcium channel binding site; format: protein assay
[6] = biological target: T2, Voltage-gated L-type calcium channel; test: Displacement of DHP from L-type calcium channel binding site; format: protein assay
[7] = biological target: T1, Sodium channel alpha subunits; brain (Types I, II, III); test: Displacement of [3H]-TTX from sodium channel of rat cerebral cortex synaptosomes; format: subcellular
[8] = biological target: T2, Voltage-gated L-type calcium channel; test: Displacement of diltiazem from L-type calcium channel binding site; format: protein assay
[9] = biological target: T3, Sodium channel alpha subunits; brain (Types I, II, III) (Rattus norvegicus) (UniProt P04775+P04774+P08104); test: Percent inhibition of veratridine-induced glutamate release in rat brain slices at 10000 nmol/L; format: functional, tissue-based
T3 sequence (P04775 whole entry, looked up, other chains not shown): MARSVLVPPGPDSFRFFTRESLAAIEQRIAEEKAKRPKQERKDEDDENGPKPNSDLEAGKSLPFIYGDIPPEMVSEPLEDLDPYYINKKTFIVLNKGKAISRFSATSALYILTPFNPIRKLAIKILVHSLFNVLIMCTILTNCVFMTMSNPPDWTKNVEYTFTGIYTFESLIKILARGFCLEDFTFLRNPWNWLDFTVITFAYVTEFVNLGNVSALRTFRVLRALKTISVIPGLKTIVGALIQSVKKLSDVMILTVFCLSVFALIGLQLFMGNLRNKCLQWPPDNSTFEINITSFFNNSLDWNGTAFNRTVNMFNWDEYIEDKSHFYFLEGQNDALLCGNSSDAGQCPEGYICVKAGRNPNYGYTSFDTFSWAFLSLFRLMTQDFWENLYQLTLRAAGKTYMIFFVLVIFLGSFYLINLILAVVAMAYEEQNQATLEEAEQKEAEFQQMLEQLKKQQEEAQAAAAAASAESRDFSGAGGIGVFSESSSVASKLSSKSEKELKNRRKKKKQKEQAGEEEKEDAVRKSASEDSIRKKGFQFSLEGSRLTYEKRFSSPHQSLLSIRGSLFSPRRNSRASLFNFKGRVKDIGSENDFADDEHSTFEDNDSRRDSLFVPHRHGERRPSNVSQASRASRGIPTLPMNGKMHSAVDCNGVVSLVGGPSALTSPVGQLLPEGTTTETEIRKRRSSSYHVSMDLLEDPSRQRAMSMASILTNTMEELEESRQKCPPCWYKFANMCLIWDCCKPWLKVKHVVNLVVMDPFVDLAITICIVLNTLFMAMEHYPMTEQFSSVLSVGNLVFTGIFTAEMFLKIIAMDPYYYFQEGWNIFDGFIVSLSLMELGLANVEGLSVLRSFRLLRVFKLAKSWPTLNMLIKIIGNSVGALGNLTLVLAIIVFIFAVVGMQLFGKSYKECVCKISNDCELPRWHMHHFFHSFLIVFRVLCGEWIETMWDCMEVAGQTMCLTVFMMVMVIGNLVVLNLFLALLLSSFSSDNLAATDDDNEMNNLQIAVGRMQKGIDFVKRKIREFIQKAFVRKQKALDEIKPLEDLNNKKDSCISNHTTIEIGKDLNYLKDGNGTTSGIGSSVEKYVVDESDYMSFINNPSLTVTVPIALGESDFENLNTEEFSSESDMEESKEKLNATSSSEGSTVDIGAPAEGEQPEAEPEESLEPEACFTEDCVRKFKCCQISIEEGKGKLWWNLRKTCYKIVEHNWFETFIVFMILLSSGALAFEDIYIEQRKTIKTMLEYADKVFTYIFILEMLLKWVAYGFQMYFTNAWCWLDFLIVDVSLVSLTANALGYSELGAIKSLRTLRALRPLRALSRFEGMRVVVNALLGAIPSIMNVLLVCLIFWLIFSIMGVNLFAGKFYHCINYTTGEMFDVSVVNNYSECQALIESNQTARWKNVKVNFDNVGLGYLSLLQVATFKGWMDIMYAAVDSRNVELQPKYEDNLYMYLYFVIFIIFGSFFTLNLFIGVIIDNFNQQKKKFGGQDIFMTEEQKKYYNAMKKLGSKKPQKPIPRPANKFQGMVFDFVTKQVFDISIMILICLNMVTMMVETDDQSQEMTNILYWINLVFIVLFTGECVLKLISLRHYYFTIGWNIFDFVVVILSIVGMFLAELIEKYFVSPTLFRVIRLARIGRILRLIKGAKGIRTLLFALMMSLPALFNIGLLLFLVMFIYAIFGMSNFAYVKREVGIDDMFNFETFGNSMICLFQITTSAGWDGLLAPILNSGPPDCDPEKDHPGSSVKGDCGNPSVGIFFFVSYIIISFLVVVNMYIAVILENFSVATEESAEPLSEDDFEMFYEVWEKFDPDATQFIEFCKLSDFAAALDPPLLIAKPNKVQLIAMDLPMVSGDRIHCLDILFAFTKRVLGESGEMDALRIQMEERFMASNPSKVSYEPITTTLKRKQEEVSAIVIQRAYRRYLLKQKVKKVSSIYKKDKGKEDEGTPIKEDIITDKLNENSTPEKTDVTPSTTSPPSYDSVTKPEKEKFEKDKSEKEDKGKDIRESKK
T3 sequence (P08104 whole entry, looked up, other chains not shown): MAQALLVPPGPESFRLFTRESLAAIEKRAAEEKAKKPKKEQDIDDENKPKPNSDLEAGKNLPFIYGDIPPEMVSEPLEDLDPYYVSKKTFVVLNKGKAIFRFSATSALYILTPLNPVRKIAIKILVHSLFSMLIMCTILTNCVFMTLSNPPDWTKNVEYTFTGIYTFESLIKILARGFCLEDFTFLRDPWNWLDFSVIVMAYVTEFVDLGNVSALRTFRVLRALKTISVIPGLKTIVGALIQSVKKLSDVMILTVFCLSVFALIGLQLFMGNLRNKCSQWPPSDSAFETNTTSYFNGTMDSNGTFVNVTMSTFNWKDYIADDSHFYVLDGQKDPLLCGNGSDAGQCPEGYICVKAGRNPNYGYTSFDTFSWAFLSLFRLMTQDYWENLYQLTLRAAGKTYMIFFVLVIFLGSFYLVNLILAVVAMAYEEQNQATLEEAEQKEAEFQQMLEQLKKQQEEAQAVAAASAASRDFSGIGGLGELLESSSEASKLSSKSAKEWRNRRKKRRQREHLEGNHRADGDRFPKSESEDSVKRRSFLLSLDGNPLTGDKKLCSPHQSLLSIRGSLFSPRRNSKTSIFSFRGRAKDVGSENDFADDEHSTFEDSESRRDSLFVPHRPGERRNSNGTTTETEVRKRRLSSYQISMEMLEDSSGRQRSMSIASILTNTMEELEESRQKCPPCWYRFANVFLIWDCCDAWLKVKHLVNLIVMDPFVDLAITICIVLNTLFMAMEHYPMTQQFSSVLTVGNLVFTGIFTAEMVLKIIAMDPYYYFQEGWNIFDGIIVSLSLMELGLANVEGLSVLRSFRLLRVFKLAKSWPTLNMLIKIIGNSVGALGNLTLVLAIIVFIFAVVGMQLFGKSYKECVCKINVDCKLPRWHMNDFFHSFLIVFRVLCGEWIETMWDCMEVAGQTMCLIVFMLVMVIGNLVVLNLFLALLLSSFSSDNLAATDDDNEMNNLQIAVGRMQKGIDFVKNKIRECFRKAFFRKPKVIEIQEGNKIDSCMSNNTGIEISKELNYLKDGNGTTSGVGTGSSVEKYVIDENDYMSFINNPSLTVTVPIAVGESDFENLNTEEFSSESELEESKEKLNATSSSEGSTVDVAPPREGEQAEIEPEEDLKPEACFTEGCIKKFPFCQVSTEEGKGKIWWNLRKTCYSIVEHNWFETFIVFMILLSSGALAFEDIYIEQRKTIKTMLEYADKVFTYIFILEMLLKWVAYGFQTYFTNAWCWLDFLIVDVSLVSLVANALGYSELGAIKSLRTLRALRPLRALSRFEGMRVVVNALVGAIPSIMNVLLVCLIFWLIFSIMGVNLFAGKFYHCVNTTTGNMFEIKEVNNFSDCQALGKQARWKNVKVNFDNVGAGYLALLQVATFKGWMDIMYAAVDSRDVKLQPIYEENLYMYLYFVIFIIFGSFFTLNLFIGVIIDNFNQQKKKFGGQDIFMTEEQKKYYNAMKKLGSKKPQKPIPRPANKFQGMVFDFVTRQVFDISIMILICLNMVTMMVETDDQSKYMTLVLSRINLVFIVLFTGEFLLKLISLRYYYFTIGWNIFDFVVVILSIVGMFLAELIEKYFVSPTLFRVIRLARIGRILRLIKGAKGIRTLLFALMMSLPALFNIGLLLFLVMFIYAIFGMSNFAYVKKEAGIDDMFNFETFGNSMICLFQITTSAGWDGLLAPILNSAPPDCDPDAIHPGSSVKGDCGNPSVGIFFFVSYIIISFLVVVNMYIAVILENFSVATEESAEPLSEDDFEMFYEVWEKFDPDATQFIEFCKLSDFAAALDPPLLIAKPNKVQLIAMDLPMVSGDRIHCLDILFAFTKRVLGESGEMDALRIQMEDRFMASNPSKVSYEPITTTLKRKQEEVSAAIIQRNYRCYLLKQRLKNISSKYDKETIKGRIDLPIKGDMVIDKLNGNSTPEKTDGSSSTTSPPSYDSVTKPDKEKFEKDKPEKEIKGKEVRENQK

[10] = biological target: T3, Sodium channel alpha subunits; brain (Types I, II, III) (Rattus norvegicus); test: Percent inhibition of [3H]BTX displacement at 10000 nmol/L; format: protein assay
[11] = biological target: T2, Voltage-gated L-type calcium channel; test: Displacement of dihydropyridine (DHP) from the L-type calcium channel binding site; format: protein assay
[12] = species: Mus musculus; test: Ability to block convulsions in the maximal electroshock test(MES) in mice; format: functional; conditions: read-out: ID50 (the source's name); outline: as §1
[13] = read-out: ID50 (the source's name)

| SMILES | IC50 [2] | Ki [3] [µM] | ED50 [1, 13] [mg/kg] | also measured |
| --- | --- | --- | --- | --- |
| CO[C@@H](C)CN1CCC2(C)c3cccc(O)c3C[C@@H]1C2(C)C | 3190 nmol/L | 0.783 | – | ED50 [1]: 1 mg/kg |
| CO[C@H](C)CN1CCC2(C)c3cccc(O)c3C[C@@H]1C2(C)C | 4153 nmol/L | 3.31 | – | ED50 [1]: 0.8 mg/kg |
| CN(c1nc2ccccc2s1)C1CCN(C[C@H](O)COc2ccc(F)c(F)c2)CC1 [LUBELUZOLE] | – | 0.203 | – | – |
| C[C@@H](CN1CCC2(C)c3cccc(O)c3C[C@@H]1C2(C)C)OCC1CCCCC1 | 975 nmol/L | 0.208 | > 30 | Mice [4]: 0% |
| C[C@@H](CN1CCC2(C)c3ccc(O)cc3C[C@H]1C2(C)C)Oc1ccccc1 | 6464 nmol/L | 1.53 | > 100 | Animals [4]: 0% |
| C[C@H](CN1CCC2(C)c3cccc(O)c3C[C@@H]1C2(C)C)OCc1ccccc1 | 922 nmol/L | 0.114 | 9.4 | Ki [5]: 500 nM l-1; Ki [6]: > 10000 nM l-1; Ki [7]: > 10000 nM l-1; Ki [8]: 391 nM l-1 |
| COC(C)CN1CCC2(C)c3ccc(O)cc3C[C@@H]1C2(C)C (stereo partly specified) | > 10000 nmol/L | > 10 | – | ED50 [1]: 0.7 mg/kg; inhibition [9]: 21%; inhibition [10]: 45% |
| CO[C@@H](C)CN1CCC2(C)c3ccccc3C[C@@H]1C2(C)C | ~ 10000 nmol/l | 4.7 | – | inhibition [9]: 52% |
| C[C@H](CN1CCC2(C)c3ccc(O)cc3C[C@H]1C2(C)C)OCc1ccccc1 | 2676 nmol/L | 1.23 | > 100 | Mice [4]: 30% |
| C[C@@H](CN1CCC2(C)c3cccc(O)c3C[C@H]1C2(C)C)OCc1ccccc1 | 1289 nmol/L | 1.33 | > 100 | Mice [4]: 40% |
| C[C@@H](CN1CCC2(C)c3ccc(O)cc3C[C@@H]1C2(C)C)Oc1ccccc1 | 5799 nmol/L | 0.149 | > 30 | Animals [4]: 0% |
| CC1[C@H]2Cc3c(O)cccc3C1(C)CCN2C[C@H](C)OCc1ccccc1 (stereo partly specified) | 134 nmol/L | 0.054 | 2.4 | – |
| C[C@H](CN1CCC2(C)c3ccc(O)cc3C[C@@H]1C2(C)C)OCc1ccccc1 | 3177 nmol/L | 0.382 | 35.3 | – |
| Cc1cccc(C)c1OCC(C)N (stereo unspecified) [MEXILETINE] | 47000 nmol/L | 22.7 | – | – |
| C[C@@H](CN1CCC2(C)c3ccc(O)cc3C[C@@H]1C2(C)C)OCc1ccccc1 | 2300 nmol/L | 0.312 | 10.1 | – |
| C[C@@H](CN1CCC2(C)c3ccc(O)cc3C[C@H]1C2(C)C)OCc1ccccc1 | 4516 nmol/L | 1.87 | > 100 | Mice [4]: 30% |

| SMILES | IC50 [2] | Ki [3] [µM] | ED50 [1, 13] [mg/kg] | also measured |
| --- | --- | --- | --- | --- |
| C[C@H](CN1CCC2(C)c3ccc(O)cc3C[C@H]1C2(C)C)Oc1ccccc1 | 6340 nmol/L | 0.864 | – | – |
| COC(C)CN1CCC2(C)c3cc(O)ccc3C[C@@H]1C2(C)C (stereo partly specified) | > 10000 nmol/L | 6.01 | – | ED50 [1]: 0.1 mg/kg; inhibition [9]: 29% |
| C[C@H](CN1CCC2(C)c3cccc(O)c3C[C@H]1C2(C)C)OCc1ccccc1 | 3772 nmol/L | 1.49 | > 100 | Mice [4]: 40% |
| CC12CCN(CCc3ccccc3)[C@@H](Cc3cc(O)ccc31)C2(C)C | 5029 nmol/L | 1.29 | – | – |
| CC1[C@H]2Cc3c(O)cccc3C1(C)CCN2C[C@@H](C)OCc1ccccc1 (stereo partly specified) | 452 nmol/L | 0.153 | 3.1 | – |
| COC(C)CN1CCC2(C)c3c(O)cccc3C[C@@H]1C2(C)C (stereo partly specified) | > 10000 nmol/L | 8.99 | – | inhibition [9]: 23% |
| CO[C@@H](C)CN1CCC2(C)c3cccc(O)c3C[C@H]1C2(C)C | > 10000 nmol/L | 10 | – | inhibition [9]: 25%; inhibition [10]: 52% |
| Cc1ccc(-c2nc(CN3CCN(C(c4ccccc4)c4ccccc4)CC3)c(C)[nH]2)cc1 [LIFARIZINE] | 494 nmol/L | 0.259 | – | – |
| CC12CCN(CCOCc3ccccc3)[C@H](Cc3c(O)cccc31)C2(C)C | 379 nmol/L | 0.02 | 2.1 | Ki [11]: > 10000 nM l-1; Ki [5]: 60 nM l-1; Ki [7]: > 10000 nM l-1; Ki [8]: 217 nM l-1 |
| CO[C@H](C)CN1CCC2(C)c3cccc(O)c3C[C@H]1C2(C)C | > 10000 nmol/L | 10 | – | inhibition [9]: 42%; inhibition [10]: 48% |
| C[C@H](CN1CCC2(C)c3ccc(O)cc3C[C@@H]1C2(C)C)Oc1ccccc1 | 6024 nmol/L | 0.662 | – | – |
| C[C@@H](CN1CCC2(C)c3cccc(O)c3C[C@@H]1C2(C)C)OCc1ccccc1 | 322 nmol/L | 0.043 | 6.1 | Ki [5]: 449 nM l-1; Ki [6]: > 10000 nM l-1; Ki [7]: > 10000 nM l-1; Ki [8]: 660 nM l-1 |
| C[C@H](CN1CCC2(C)c3cccc(O)c3C[C@@H]1C2(C)C)OCC1CCCCC1 | 1481 nmol/L | 0.241 | – | Mice [4]: 0%; ED50 [12]: > 30 mg/kg |
| CC(CN1CCC2(C)C[C@@H]1Cc1c(O)cccc12)OCc1ccccc1 (stereo partly specified) | 255 nmol/L | 0.047 | 2.2 | – |
| COc1ccc2c(c1)[C@]13CCCC[C@@H]1[C@H](C2)N(C)CC3 [DEXTROMETHORPHAN] | > 10000 nmol/L | 4.8 | – | inhibition [9]: 5% |
